Drawing on ChEMBL document CHEMBL2424574, “Structure-activity relationships and pharmacophore model of a noncompetitive pyrazoline containing class of GluN2C/GluN2D selective antagonists” (J Med Chem, 2013), this text covers Ratio IC50 and IC50 for 28 compounds.

The species entered for assay [1] is Rattus norvegicus. Briefly: Selectivity ratio of IC50 for recombinant rat GluN2B receptor to IC50 for recombinant rat GluN2D receptor. In short, it runs like this: (§1)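 Rat GluN1 co-expressed with GluN2A, GluN2B or GluN2D in Xenopus oocytes. Two-electrode voltage clamp at −40 mV in 90 NaCl, 1 KCl, 0.5 BaCl2, 0.005 EDTA, 10 HEPES (mM), pH 7.4, 23 °C; final DMSO 0.1–0.05%. IC50s came from Hill fits to averaged composite concentration-response curves (5–24 oocytes, 2–4 frogs). Ratio is GluN2A or GluN2B IC50 over GluN2D IC50.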

Assay [2] deals with Glutamate receptor ionotropic, NMDA 2A (Rattus norvegicus, UniProt P35439+Q00959). Briefly: Negative allosteric modulation of recombinant rat GluN2A receptor expressed in Xenopus laevis oocytes by two-electrode voltage clamp method. The format is cell-based, Oocyte. A digest of the protocol: (§2)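 Two-electrode voltage clamp of Xenopus oocytes expressing rat GluN1 with GluN2A, 2B, 2C or 2D. Holding potential −40 mV in recording solution (mM: 90 NaCl, 1 KCl, 0.5 BaCl2, 0.005 EDTA, 10 HEPES, pH 7.4, 23 °C). Compounds diluted from 20 mM DMSO stocks to 0.05–0.1% final DMSO. IC50 from a Hill fit to the averaged composite concentration–response curve, 5–24 oocytes from 2–4 frogs.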
A general note: In two-electrode clamp one electrode senses voltage and the other passes current.

For assay [3], the target named is Glutamate receptor ionotropic, NMDA 2B (Rattus norvegicus, UniProt P35439+Q00960). Briefly: Negative allosteric modulation of recombinant rat GluN2B receptor expressed in Xenopus laevis oocytes by two-electrode voltage clamp method. The format is cell-based, Oocyte. In short, it runs like this: as §2
Assay [4] addresses Glutamate receptor ionotropic, NMDA 2C (Rattus norvegicus, UniProt P35439+Q00961). Put plainly: Negative allosteric modulation of recombinant rat GluN2C receptor expressed in Xenopus laevis oocytes by two-electrode voltage clamp method. The format is cell-based, Oocyte. A digest of the protocol:
as §2

Assay [5] addresses Glutamate receptor ionotropic, NMDA 2D (Rattus norvegicus, UniProt P35439+Q62645). Put plainly: Negative allosteric modulation of recombinant rat GluN2D receptor expressed in Xenopus laevis oocytes by two-electrode voltage clamp method. The format is cell-based, Oocyte. In short, it runs like this:
as §2

Assay [6] is filed under the species Rattus norvegicus. Briefly: Selectivity ratio of IC50 for recombinant rat GluN2A receptor to IC50 for recombinant rat GluN2D receptor. In short, it runs like this: as §1

Glutamate receptor ionotropic, NMDA 2B, sequence (Q00960 whole entry, one chain of several): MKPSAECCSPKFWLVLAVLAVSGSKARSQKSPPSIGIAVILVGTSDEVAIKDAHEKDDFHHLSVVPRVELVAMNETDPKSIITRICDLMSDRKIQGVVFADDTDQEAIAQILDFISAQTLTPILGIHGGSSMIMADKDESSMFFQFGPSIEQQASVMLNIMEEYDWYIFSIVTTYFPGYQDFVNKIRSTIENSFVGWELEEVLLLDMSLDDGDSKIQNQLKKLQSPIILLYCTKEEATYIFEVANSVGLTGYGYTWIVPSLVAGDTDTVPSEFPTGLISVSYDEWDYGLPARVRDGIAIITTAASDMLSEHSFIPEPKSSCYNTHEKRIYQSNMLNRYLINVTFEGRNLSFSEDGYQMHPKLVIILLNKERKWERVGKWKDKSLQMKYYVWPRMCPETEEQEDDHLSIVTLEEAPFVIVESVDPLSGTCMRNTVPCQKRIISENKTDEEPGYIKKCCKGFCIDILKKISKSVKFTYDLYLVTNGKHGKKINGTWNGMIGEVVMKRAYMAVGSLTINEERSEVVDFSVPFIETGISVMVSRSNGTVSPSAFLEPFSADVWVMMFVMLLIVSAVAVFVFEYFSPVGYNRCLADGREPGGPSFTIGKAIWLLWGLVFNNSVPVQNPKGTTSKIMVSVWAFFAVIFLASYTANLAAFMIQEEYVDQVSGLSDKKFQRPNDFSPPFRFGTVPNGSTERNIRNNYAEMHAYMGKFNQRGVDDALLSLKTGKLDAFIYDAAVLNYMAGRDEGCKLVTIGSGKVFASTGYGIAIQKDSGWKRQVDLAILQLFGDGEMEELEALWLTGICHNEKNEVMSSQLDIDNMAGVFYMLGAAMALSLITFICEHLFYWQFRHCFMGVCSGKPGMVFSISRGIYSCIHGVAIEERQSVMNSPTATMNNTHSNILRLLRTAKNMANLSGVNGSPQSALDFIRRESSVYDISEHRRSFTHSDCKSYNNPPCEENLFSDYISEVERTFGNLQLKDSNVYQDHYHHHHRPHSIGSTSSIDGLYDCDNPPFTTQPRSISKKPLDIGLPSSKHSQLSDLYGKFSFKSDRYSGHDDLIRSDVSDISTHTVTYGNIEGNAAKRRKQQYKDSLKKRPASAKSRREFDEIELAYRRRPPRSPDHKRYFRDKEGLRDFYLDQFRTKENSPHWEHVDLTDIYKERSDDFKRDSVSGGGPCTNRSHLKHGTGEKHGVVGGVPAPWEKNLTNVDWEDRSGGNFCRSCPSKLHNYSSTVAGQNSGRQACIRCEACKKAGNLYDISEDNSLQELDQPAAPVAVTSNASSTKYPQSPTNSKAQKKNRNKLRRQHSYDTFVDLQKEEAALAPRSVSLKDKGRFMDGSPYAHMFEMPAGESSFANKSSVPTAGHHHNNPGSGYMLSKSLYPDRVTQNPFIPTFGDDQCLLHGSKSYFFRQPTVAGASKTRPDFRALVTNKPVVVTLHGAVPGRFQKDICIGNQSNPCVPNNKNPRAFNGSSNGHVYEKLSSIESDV
Glutamate receptor ionotropic, NMDA 2D, sequence (Q62645 whole entry, one chain of several): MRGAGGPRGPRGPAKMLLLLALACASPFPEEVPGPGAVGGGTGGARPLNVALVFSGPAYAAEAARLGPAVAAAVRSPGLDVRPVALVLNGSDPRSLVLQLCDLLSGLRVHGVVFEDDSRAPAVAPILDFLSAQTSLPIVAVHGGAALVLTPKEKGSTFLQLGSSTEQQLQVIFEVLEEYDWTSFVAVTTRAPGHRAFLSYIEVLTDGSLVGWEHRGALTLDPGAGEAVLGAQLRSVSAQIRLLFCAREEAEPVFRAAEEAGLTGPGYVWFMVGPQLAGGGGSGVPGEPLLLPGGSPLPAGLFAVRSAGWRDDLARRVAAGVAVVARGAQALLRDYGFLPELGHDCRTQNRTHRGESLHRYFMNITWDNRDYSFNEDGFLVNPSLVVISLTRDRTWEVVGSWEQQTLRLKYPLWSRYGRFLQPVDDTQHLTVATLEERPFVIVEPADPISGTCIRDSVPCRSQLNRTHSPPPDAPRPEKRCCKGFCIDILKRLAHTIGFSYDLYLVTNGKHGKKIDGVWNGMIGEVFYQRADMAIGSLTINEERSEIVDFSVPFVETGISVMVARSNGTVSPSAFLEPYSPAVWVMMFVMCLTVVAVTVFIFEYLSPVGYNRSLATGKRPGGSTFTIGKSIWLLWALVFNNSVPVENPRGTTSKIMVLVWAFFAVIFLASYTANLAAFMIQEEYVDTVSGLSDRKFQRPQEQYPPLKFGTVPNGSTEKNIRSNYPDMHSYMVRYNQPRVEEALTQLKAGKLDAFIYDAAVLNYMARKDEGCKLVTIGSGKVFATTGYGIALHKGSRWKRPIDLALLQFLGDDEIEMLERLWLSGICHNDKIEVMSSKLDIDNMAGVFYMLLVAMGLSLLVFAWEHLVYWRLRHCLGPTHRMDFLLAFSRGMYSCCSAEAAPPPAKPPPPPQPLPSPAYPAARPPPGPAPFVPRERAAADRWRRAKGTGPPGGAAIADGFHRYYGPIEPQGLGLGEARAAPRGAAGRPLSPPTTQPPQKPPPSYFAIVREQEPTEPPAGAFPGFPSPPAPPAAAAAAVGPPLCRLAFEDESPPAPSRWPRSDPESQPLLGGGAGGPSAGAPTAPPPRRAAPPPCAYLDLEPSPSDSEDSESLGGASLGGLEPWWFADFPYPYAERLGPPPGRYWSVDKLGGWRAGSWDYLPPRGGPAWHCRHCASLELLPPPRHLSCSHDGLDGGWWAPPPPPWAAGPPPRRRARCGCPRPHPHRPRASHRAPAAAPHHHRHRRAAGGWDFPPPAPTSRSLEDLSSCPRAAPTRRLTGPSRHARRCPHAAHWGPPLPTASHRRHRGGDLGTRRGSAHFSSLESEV
Glutamate receptor ionotropic, NMDA 2C, sequence (Q00961 whole entry, one chain of several): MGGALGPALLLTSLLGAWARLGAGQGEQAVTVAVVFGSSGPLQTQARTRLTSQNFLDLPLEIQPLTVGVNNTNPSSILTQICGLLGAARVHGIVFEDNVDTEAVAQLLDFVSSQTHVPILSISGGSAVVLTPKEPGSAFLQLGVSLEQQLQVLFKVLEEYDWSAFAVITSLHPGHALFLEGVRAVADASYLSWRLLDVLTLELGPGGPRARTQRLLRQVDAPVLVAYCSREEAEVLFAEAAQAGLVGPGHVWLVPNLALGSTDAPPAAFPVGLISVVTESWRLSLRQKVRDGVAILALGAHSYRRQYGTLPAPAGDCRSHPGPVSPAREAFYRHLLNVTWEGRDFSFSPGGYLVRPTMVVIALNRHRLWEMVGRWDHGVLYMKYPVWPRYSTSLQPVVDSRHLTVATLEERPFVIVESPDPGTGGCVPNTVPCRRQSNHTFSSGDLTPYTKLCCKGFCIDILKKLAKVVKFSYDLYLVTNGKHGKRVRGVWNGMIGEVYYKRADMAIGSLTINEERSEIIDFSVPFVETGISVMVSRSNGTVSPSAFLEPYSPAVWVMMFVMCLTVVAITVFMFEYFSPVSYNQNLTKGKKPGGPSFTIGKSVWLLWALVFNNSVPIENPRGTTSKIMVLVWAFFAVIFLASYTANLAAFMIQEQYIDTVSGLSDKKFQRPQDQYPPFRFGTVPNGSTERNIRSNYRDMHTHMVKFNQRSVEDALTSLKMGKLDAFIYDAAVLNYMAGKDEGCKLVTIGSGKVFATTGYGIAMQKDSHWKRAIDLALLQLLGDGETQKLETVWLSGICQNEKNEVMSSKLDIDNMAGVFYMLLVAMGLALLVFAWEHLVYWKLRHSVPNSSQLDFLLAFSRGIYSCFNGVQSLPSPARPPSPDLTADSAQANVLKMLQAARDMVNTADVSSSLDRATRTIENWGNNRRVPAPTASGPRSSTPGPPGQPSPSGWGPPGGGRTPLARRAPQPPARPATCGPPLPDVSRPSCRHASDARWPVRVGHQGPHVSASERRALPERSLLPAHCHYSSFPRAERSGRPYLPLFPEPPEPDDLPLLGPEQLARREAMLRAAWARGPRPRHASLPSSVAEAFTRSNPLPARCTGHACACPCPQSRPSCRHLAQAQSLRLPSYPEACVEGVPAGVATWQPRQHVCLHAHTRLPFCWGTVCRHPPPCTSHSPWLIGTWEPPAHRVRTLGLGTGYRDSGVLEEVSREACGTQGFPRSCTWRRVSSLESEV

In the case of `COc1cccc(-c2c(C3=NN(C(=O)CCC(=O)O)C(c4ccc(Cl)cc4)C3)c(=O)[nH]c3ccccc23)c1` (stereo not given), the figures for the Ratio IC50 in assay [1] and in assay [6] were 34 and 24, respectively. Moreover, the concentration for half-maximal inhibition (IC50) – broadly, the concentration needed to halve the response being measured – in assay [2] was found to be 110 µM; in assay [3] it was 152 µM; in assay [4] it was 7.8 µM; in assay [5], 4.5 µM.
As for `O=C(O)CCC(=O)N1N=C(c2c(-c3ccc(Cl)cc3)c3ccccc3[nH]c2=O)C[C@@H]1c1ccc(Cl)cc1`, the Ratio IC50 is 49 in assay [1] and 23 in assay [6]. In addition, the IC50 worked out at 45 µM in assay [2], 52 µM in assay [3], 2.1 µM in assay [4] and 1.9 µM in assay [5].
In the case of `O=C(O)CCC(=O)N1N=C(c2c(-c3ccc(Cl)c(F)c3)c3ccccc3[nH]c2=O)CC1c1ccc(Cl)cc1` (stereo not given), the Ratio IC50 in assay [1] stood at 53; in assay [6], 23. Besides, the IC50 in assay [2] amounted to 12 µM; in assay [3], 28 µM; in assay [4], 0.91 µM; in assay [5], 0.53 µM.
In the case of `O=C(O)CCC(=O)N1N=C(c2c(-c3ccccc3)c3cc(Cl)ccc3[nH]c2=O)CC1c1ccc([N+](=O)[O-])cc1` (stereo not given), the Ratio IC50 was 42 in assay [1] and 85 in assay [6]. The IC50 in assay [2] turned out to be 91 µM; in assay [3], 45 µM; in assay [4], 0.9 µM; in assay [5] it was 1.1 µM.
With `O=C(O)CCC(=O)N1N=C(c2c(-c3ccccc3)c3cc(Cl)ccc3[nH]c2=O)CC1c1ccc(F)cc1` (stereo not given), the Ratio IC50 in assay [1] came to 6; in assay [6] it was 9. Besides, the 50% inhibitory concentration (IC50) in assay [2] turned out to be 128 µM; in assay [3] it was 87 µM; in assay [4], 23 µM; in assay [5] it was 14 µM.
In the case of `O=C(O)CCC(=O)N1N=C(c2c(-c3ccc(Cl)c(Cl)c3)c3ccccc3[nH]c2=O)CC1c1ccc(Cl)cc1` (stereo not given), the Ratio IC50 in assay [1] stood at 22; in assay [6], 8. Moreover, the IC50 worked out at 7.7 µM in assay [2], 20 µM in assay [3], 0.79 µM in assay [4] and 0.91 µM in assay [5].
Regarding `O=C(O)CCC(=O)N1N=C(c2c(-c3ccc(Br)cc3)c3ccccc3[nH]c2=O)CC1c1ccc(Cl)cc1` (stereo not given), the IC50 in assay [2] turned out to be 10 µM; in assay [3], 23 µM; in assay [4] it was 0.56 µM; in assay [5], 0.29 µM.
Regarding `O=C(O)CCC(=O)N1N=C(c2c(-c3cccc(F)c3)c3ccccc3[nH]c2=O)CC1c1ccc(Cl)cc1` (stereo not given), the Ratio IC50 was 101 in assay [1] and 67 in assay [6]. The half-maximal inhibitory concentration (IC50) in assay [2] worked out at 46 µM; in assay [3], 70 µM; in assay [4] it was 1.1 µM; in assay [5], 0.69 µM.
`O=C(O)CCC(=O)N1N=C(c2c(-c3ccc(F)cc3)c3ccccc3[nH]c2=O)CC1c1ccc(Cl)cc1` (stereo not given): the Ratio IC50 in assay [1] came out at 98; in assay [6] it was 36. The IC50 in assay [2] was determined as 21 µM; in assay [3] it was 57 µM; in assay [4], 1 µM; in assay [5], 0.58 µM.
As for `O=C(O)CCC(=O)N1N=C(c2c(-c3ccc(C(F)(F)F)cc3)c3ccccc3[nH]c2=O)CC1c1ccc(Cl)cc1` (stereo not given), the Ratio IC50 in assay [1] stood at 14; in assay [6], 10. The IC50 in assay [2] was found to be 29 µM; in assay [3], 39 µM; in assay [4], 3.6 µM; in assay [5] it was 2.8 µM.
With `O=C(O)/C=C\C(=O)N1N=C(c2c(-c3ccc(Br)cc3)c3ccccc3[nH]c2=O)CC1c1ccc(Cl)cc1` (stereo not given), the Ratio IC50 in assay [1] was found to be 30; in assay [6] it was 21. Besides, the concentration for half-maximal inhibition (IC50) in assay [2] stood at 12 µM; in assay [3] it was 17 µM; in assay [4] it was 1 µM; in assay [5], 0.57 µM.
Take `COc1ccc(C2CC(c3c(O)nc4ccc(Cl)cc4c3-c3ccccc3)=NN2C(=O)CCC(=O)O)cc1` (stereo not given): the Ratio IC50 in assay [1] and in assay [6] was 9 each time.
Take `Cc1cccc(-c2c(C3=NN(C(=O)CCC(=O)O)C(c4ccc(Cl)cc4)C3)c(=O)[nH]c3ccccc23)c1` (stereo not given): the Ratio IC50 is 37 in assay [1] and 13 in assay [6]. Moreover, the IC50 amounted to 24 µM in assay [2], 71 µM in assay [3], 4 µM in assay [4] and 1.9 µM in assay [5].
On to `O=C(O)CCC(=O)N1N=C(c2c(-c3ccc(Cl)cc3)c3ccccc3[nH]c2=O)CC1c1ccc(F)cc1` (stereo not given), for which the values for the Ratio IC50 in assay [1] and in assay [6] were 26 and 14, respectively. The IC50 is 47 µM in assay [2], 90 µM in assay [3], 4.1 µM in assay [4] and 3.4 µM in assay [5].
`O=C(O)CCC(=O)N1N=C(c2c(-c3ccc(Cl)cc3)c3ccccc3[nH]c2=O)CC1c1ccc(Br)cc1` (stereo not given): the Ratio IC50 in assay [1] was determined as 67; in assay [6] it was 37. The IC50 is 19 µM in assay [2], 34 µM in assay [3], 0.95 µM in assay [4] and 0.51 µM in assay [5].
As for `O=C(O)CCC(=O)N1N=C(c2c(-c3ccc(Cl)cc3)c3ccccc3[nH]c2=O)CC1c1ccccc1` (stereo not given), the results for the Ratio IC50 in assay [1] and in assay [6] were 13 and 4, respectively. Also, the IC50 in assay [2] was 49 µM; in assay [3], 143 µM; in assay [4], 13 µM; in assay [5], 11 µM.
`O=C(O)CCC(=O)N1N=C(c2c(-c3ccc(Cl)cc3)c3ccccc3[nH]c2=O)C[C@H]1c1ccc(Cl)cc1`: the Ratio IC50 in assay [1] is 156; in assay [6], 78. Moreover, the figures for the IC50 in assay [2], in assay [3] and in assay [4] were 13 µM, 26 µM and 0.22 µM, respectively.
As to `O=C(O)CCC(=O)N1N=C(c2c(-c3cccc(Cl)c3)c3ccccc3[nH]c2=O)CC1c1ccc(Cl)cc1` (stereo not given), the Ratio IC50 in assay [1] is 43; in assay [6], 20. The IC50 in assay [2] stood at 20 µM; in assay [3] it was 43 µM; in assay [4], 2.1 µM; in assay [5] it was 1 µM.
Consider `COc1ccc(C2CC(c3c(-c4ccccc4)c4cc(Cl)ccc4[nH]c3=O)=NN2C(=O)CCC(=O)O)cc1` (stereo not given), for which the IC50 is 197 µM in assay [2], 187 µM in assay [3], 28 µM in assay [4] and 21 µM in assay [5].
Turning to `O=C(O)CCC(=O)N1N=C(c2c(-c3ccc(Br)cc3)c3ccccc3[nH]c2=O)CC1c1ccc(F)cc1` (stereo not given), the Ratio IC50 in assay [1] stood at 26; in assay [6] it was 12. Besides, the IC50 in assay [2] was determined as 34 µM; in assay [3], 75 µM; in assay [4], 3.8 µM; in assay [5] it was 2.9 µM.
As to `O=C(O)CCC(=O)N1N=C(c2c(-c3ccc(F)c(Cl)c3)c3ccccc3[nH]c2=O)CC1c1ccc(Cl)cc1` (stereo not given), the Ratio IC50 came to 34 in assay [1] and 19 in assay [6]. Further, the IC50 turned out to be 19 µM in assay [2], 34 µM in assay [3], 1.4 µM in assay [4] and 1 µM in assay [5].
On to `COc1ccc(-c2c(C3=NN(C(=O)CCC(=O)O)C(c4ccc(Cl)cc4)C3)c(=O)[nH]c3ccccc23)cc1` (stereo not given), for which the Ratio IC50 stood at 33 in assay [1] and 27 in assay [6]. The IC50 in assay [2] worked out at 62 µM; in assay [3] it was 75 µM; in assay [4] it was 5 µM; in assay [5], 2.3 µM.
For `O=C(O)CCCN1N=C(c2c(-c3ccc(Cl)cc3)c3ccccc3[nH]c2=O)CC1c1ccc(Cl)cc1` (stereo not given), the results for the Ratio IC50 in assay [1] and in assay [6] were 31 and 34, respectively. Further, the IC50 in assay [2] came out at 58 µM; in assay [3] it was 53 µM.
As to `O=C(O)CCC(=O)N1N=C(c2c(-c3ccccc3)c3cc(Cl)ccc3[nH]c2=O)CC1c1ccccc1` (stereo not given), the IC50 in assay [4] came out at 86 µM; in assay [5] it was 88 µM.
On to `O=C(O)CCCC(=O)N1N=C(c2c(-c3ccc(Br)cc3)c3ccccc3[nH]c2=O)CC1c1ccc(Cl)cc1` (stereo not given), for which the Ratio IC50 was determined as 91 in assay [1] and 33 in assay [6]. Moreover, the IC50 in assay [2] was 10 µM; in assay [3], 29 µM; in assay [4], 0.6 µM; in assay [5], 0.32 µM.
As to `Cc1ccc(-c2c(C3=NN(C(=O)CCC(=O)O)C(c4ccc(Cl)cc4)C3)c(=O)[nH]c3ccccc23)cc1` (stereo not given), the Ratio IC50 in assay [1] is 30; in assay [6], 24. Besides, the IC50 in assay [2] amounted to 33 µM; in assay [3], 42 µM; in assay [4], 2.5 µM; in assay [5], 1.4 µM.
Consider `O=C(O)CCC(=O)N1N=C(c2c(-c3ccc(Br)cc3)c3ccccc3[nH]c2=O)CC1c1ccc(Br)cc1` (stereo not given), for which the Ratio IC50 amounted to 59 in assay [1] and 33 in assay [6]. Moreover, the IC50 worked out at 13 µM in assay [2] and 23 µM in assay [3].
As to `O=C(O)CCC(=O)N1N=C(c2c(-c3ccccc3)c3cc(Cl)ccc3[nH]c2=O)CC1c1ccc(C(F)(F)F)cc1` (stereo not given), the Ratio IC50 in assay [1] is 13; in assay [6], 20. Besides, the IC50 in assay [2] stood at 80 µM; in assay [3], 54 µM; in assay [4], 5 µM.
